Assay results reported in ChEMBL document CHEMBL1124947, “Cationic antiprotozoal drugs. Trypanocidal activity of 2-(4'-formylphenyl)imidazo[1,2-a]pyridinium guanylhydrazones and related derivatives of quaternary heteroaromatic compounds” (J Med Chem, 1990).

Assays:
Type in all cases: functional
Mus musculus [1] = test: Trypanocidal Activity at I.C.E. value 0.36 when administered subcutaneously.
Mus musculus [2] = test: Trypanocidal Activity at I.C.E. value 0.47 when administered perorally.
Mus musculus [3] = test: Trypanocidal Activity at I.C.E. value 0.52 when administered perorally.
Mus musculus [4] = test: Trypanocidal Activity at I.C.E. value 0.86 when administered subcutaneously.
Summary of the method: (§1)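 Mice, in groups of five per dose, were given a standard inoculum of blood-stage T. rhodesiense that is lethal to all untreated controls, then dosed subcutaneously. Usually 11 dose levels were used (2^n × 0.42 mg/kg).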

[5] = tested on: Trypanosoma brucei rhodesiense; test: In Vitro measurement of inhibition of thymidine uptake in cell culture of Trypanosoma rhodesiense; conditions: read-out: ID50 (the source's name)
Summary of the method: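 Parasites harvested from infected rats and incubated 3 h across a drug concentration series, usually 0.1–100 µg/mL. Incorporation of radiolabeled thymidine measured. ID50 is the concentration (µg/mL) producing 50% inhibition.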

[6] = tested on: Trypanosoma brucei rhodesiense; test: In Vitro measurement of inhibition of leucine uptake in cell culture of Trypanosoma rhodesiense; conditions: read-out: ID50 (the source's name)
Summary of the method: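 Trypanosomes harvested from infected rats, cultured 3 h with several concentrations of drug, usually 0.1–100 µg/mL. Radiolabeled L-leucine uptake measured. ID50 is the concentration in µg/mL giving 50% inhibition of incorporation.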

Mus musculus [7] = test: Trypanocidal Activity at I.C.E. value 0.4 when administered perorally.
Mus musculus [8] = test: Trypanocidal Activity at I.C.E. value 0.47 when administered subcutaneously.
Summary of the method: (§2)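 Blood-stage T. rhodesiense infection came from a standard inoculum lethal to all untreated mice. Drug was given by subcutaneous injection to groups of five mice. Survival beyond 30 days counted as cure. […] Sub-curative doses scored 0, and data were normalized at each dose.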

Mus musculus [9] = test: Trypanocidal Activity at I.C.E. value 0.48 when administered perorally.
Mus musculus [10] = test: Trypanocidal Activity at I.C.E. value 0.49 when administered subcutaneously.; summary of the method: as §2
Mus musculus [11] = test: Trypanocidal Activity at I.C.E. value 0.62 when administered subcutaneously.; summary of the method: as §1
Mus musculus [12] = test: Trypanocidal Activity at I.C.E. value 0.12 when administered perorally.
Mus musculus [13] = test: Trypanocidal Activity at I.C.E. value 0.23 when administered subcutaneously.; summary of the method: as §2
Mus musculus [14] = test: Trypanocidal Activity at I.C.E. value 0.31 when administered perorally.
Mus musculus [15] = test: Trypanocidal Activity at I.C.E. value 0.34 when administered subcutaneously.; summary of the method: as §2
Mus musculus [16] = test: Trypanocidal Activity was determined after subcutaneous administration; summary of the method: as §1
Mus musculus [17] = test: Trypanocidal Activity at I.C.E. value 0.22 when administered subcutaneously.
Mus musculus [18] = test: Trypanocidal Activity at I.C.E. value 0.94 when administered subcutaneously.; summary of the method: as §1
Mus musculus [19] = test: Trypanocidal Activity at I.C.E. value 0.40 when administered perorally.
Mus musculus [20] = test: Trypanocidal Activity at I.C.E. value 0.57 when administered subcutaneously.; summary of the method: as §1
Mus musculus [21] = test: Trypanocidal Activity at I.C.E. value 0.66 when administered subcutaneously.; summary of the method: as §1
Mus musculus [22] = test: Trypanocidal Activity at I.C.E. value 0.50 when administered subcutaneously.; summary of the method: as §2
Mus musculus [23] = test: Trypanocidal Activity at I.C.E. value 0.17 when administered perorally.
Mus musculus [24] = test: Trypanocidal Activity at I.C.E. value 0.19 when administered subcutaneously.
Mus musculus [25] = test: Trypanocidal Activity at I.C.E. value 0.63 when administered subcutaneously.; summary of the method: as §1
Mus musculus [26] = test: Trypanocidal Activity at I.C.E. value 0.79 when administered subcutaneously.; summary of the method: as §1
Mus musculus [27] = test: Trypanocidal Activity at I.C.E. value 0.63 when administered perorally.
Mus musculus [28] = test: Trypanocidal Activity at I.C.E. value 0.54 when administered subcutaneously.; summary of the method: as §2
Mus musculus [29] = test: Trypanocidal Activity at I.C.E. value 0.48 when administered subcutaneously.; summary of the method: as §2
Mus musculus [30] = test: Trypanocidal Activity at I.C.E. value 0.06 when administered perorally.

**Q.** With `Br.C[n+]1c(COc2ccc(/C=N/NC(=N)N3CCCC3)cc2)cn2ccccc21.[Br-]` as the molecule, how does the CD50 (Mus musculus [1]) read?
**A.** 0.8 mg/kg

**Q.** What about the CD50 (Mus musculus [2]) of the same molecule?
**A.** 26 mg/kg

**Q.** For `Br.Cc1cccc2n1cc(/C=C/c1ccc(/C=N/NC3=NCCN3)cc1)[n+]2C.[Br-]`, which CD50 (Mus musculus [3]) is on record?
**A.** 26 mg/kg

**Q.** What about the CD50 (Mus musculus [4]) of the same molecule?
**A.** 0.4 mg/kg

**Q.** What does the source list for `Br.C[n+]1cccc(COc2ccc(/C=N/NC(=N)N3CCCC3)cc2)c1.[Br-]`?
**A.** IC50 [5]: 0.3 µg/mL; IC50 [6]: 0.8 µg/mL; CD50 (Mus musculus [7]): 26 mg/kg; CD50 (Mus musculus [8]): 0.8 mg/kg

**Q.** With `Br.Cc1cccc2n1cc(COc1ccc(/C=N/NC(=N)N)cc1)[n+]2C.[Br-]` as the molecule, how does the CD50 (Mus musculus [9]) read?
**A.** 13 mg/kg

**Q.** And the CD50 (Mus musculus [10])?
**A.** 0.8 mg/kg

**Q.** For `Cc1ccc(S(=O)(=O)[O-])cc1.Cc1cccc2n1cc(/C=C/c1ccc(/C=N/NC(=O)c3ccc(N)cc3)cc1)[n+]2C`, which CD50 (Mus musculus [11]) is on record?
**A.** 6.6 mg/kg

**Q.** Which CD50 (Mus musculus [12]) does the source give for `Br.Cn1c[n+](Cc2ccc(/C=N/NC(=N)N3CCCC3)cc2)c2ccccc21.[Br-]` here?
**A.** 424 mg/kg

**Q.** What about the IC50 [5] of the same molecule?
**A.** 0.6 µg/mL

**Q.** What about the IC50 [6] of the same molecule?
**A.** 0.7 µg/mL

**Q.** What about the CD50 (Mus musculus [13]) of the same molecule?
**A.** 6.6 mg/kg

**Q.** Which results are given for `Br.C[n+]1c(-c2ccc(/C=C/C=N/NC(=N)N3CCCC3)cc2)cn2ccccc21.[Br-]`?
**A.** CD50 (Mus musculus [14]): 53 mg/kg; CD50 (Mus musculus [15]): 0.8 mg/kg

**Q.** `Cc1ccc2n(c1)cc(-c1ccc(/C=N/NC(=N)N[N+](=O)[O-])cc1)[n+]2C.[Br-]` was tested. Which CD50 (Mus musculus [16]) did it give?
**A.** <26 mg/kg

**Q.** Which results are given for `C[n+]1cccc(COc2ccc(/C=N/NC(=N)NO)cc2)c1.Cc1ccc(S(=O)(=O)O)cc1.Cc1ccc(S(=O)(=O)[O-])cc1`?
**A.** IC50 [5]: 3.8 µg/mL; IC50 [6]: 10.3 µg/mL; CD50 (Mus musculus [17]): 1.6 mg/kg

**Q.** With `Br.Cc1ccc2n(c1)cc(-c1ccc(/C=N/NC(=N)N3CCCC3)cc1)[n+]2C.[Br-]` as the molecule, how does the CD50 (Mus musculus [10]) read?
**A.** 0.1 mg/kg

**Q.** What does the source list for `Br.CCCSc1ccc2n(c1)cc(-c1ccc(/C=N/NC(=N)N3CCCC3)cc1)[n+]2C.[Br-]`?
**A.** CD50 (Mus musculus [18]): 0.1 mg/kg; CD50 (Mus musculus [14]): 53 mg/kg

**Q.** `Br.CC/N=C(\NCC)N/N=C/c1ccc(-c2cn3ccccc3[n+]2C)cc1.[Br-]` was tested. Which CD50 (Mus musculus [19]) did it give?
**A.** 53 mg/kg

**Q.** And the CD50 (Mus musculus [20])?
**A.** 1.6 mg/kg

**Q.** Which CD50 (Mus musculus [21]) does the source give for `Br.CC/N=C(\NCC)N/N=C/c1ccc(-c2cn3cc(C)ccc3[n+]2C)cc1.[Br-]` here?
**A.** 1.6 mg/kg

**Q.** How did the CD50 (Mus musculus [22]) turn out when `Br.CCCCNC(=N)N/N=C/c1ccc(-c2cn3ccccc3[n+]2C)cc1.[Br-]` was run?
**A.** 0.8 mg/kg

**Q.** For `Br.C[n+]1ccccc1COc1ccc(/C=N/NC(=N)N2CCCC2)cc1.[Br-]`, which CD50 (Mus musculus [23]) is on record?
**A.** 106 mg/kg

**Q.** And the CD50 (Mus musculus [24])?
**A.** 0.1 mg/kg

**Q.** Which CD50 (Mus musculus [25]) does the source give for `CCCCSc1ccc2n(c1)cc(-c1ccc(/C=N/NC(=N)N3CCCC3)cc1)[n+]2C.Cc1ccc(S(=O)(=O)O)cc1.Cc1ccc(S(=O)(=O)[O-])cc1` here?
**A.** 3.3 mg/kg

**Q.** And the CD50 (Mus musculus [23])?
**A.** 212 mg/kg

**Q.** Which results are given for `CC(=O)Nc1ccc2n(c1)cc(-c1ccc(/C=N/NC(=N)N)cc1)[n+]2C.Cc1ccc(S(=O)(=O)O)cc1.Cc1ccc(S(=O)(=O)[O-])cc1`?
**A.** IC50 [5]: 1.5 µg/mL; IC50 [6]: > 10 µg/mL; CD50 (Mus musculus [26]): 0.4 mg/kg

**Q.** What does the source list for `Br.Cn1cc[n+](C)c1/C=C/c1ccc(/C=N/NC2=NCCCN2)cc1.[Br-]`?
**A.** CD50 (Mus musculus [27]): 6.6 mg/kg; CD50 (Mus musculus [28]): 0.8 mg/kg

**Q.** With `Br.Cc1ccn2cc(-c3ccc(/C=N/NC(=N)N4CCCC4)cc3)[n+](C)c2c1.[Br-]` as the molecule, how does the CD50 (Mus musculus [29]) read?
**A.** 0.1 mg/kg

**Q.** What about the CD50 (Mus musculus [2]) of the same molecule?
**A.** 13 mg/kg

**Q.** What does the source list for `C[n+]1ccc(COc2ccc(/C=N/NC(=N)N3CCCC3)cc2)cc1.Cc1ccc(S(=O)(=O)O)cc1.Cc1ccc(S(=O)(=O)[O-])cc1`?
**A.** IC50 [5]: 9.3 µg/mL; IC50 [6]: 13.6 µg/mL; CD50 (Mus musculus [7]): 424 mg/kg; CD50 (Mus musculus [8]): 0.8 mg/kg

**Q.** How did the CD50 (Mus musculus [18]) turn out when `C[n+]1c(-c2ccc(/C=C/C=N/NC(=N)N)cc2)cn2ccccc21.Cc1ccc(S(=O)(=O)O)cc1.Cc1ccc(S(=O)(=O)[O-])cc1` was run?
**A.** 0.06 mg/kg

**Q.** And the CD50 (Mus musculus [27])?
**A.** 6.6 mg/kg

**Q.** Which CD50 (Mus musculus [21]) does the source give for `Br.CCNC(=N)N/N=C/c1ccc(/C=C/c2cn3ccccc3[n+]2C)cc1.[Br-]` here?
**A.** 0.1 mg/kg

**Q.** Which CD50 (Mus musculus [24]) does the source give for `Br.Cn1c[n+](Cc2ccc(/C=N/NC(=N)N)cc2)c2ccccc21.[Br-]` here?
**A.** 6.6 mg/kg

**Q.** And the CD50 (Mus musculus [30])?
**A.** 424 mg/kg
